The results in this text go back to ChEMBL document CHEMBL6114938, “Design, synthesis, and biological evaluation of pyrazole-ciprofloxacin hybrids as antibacterial and antibiofilm agents against Staphylococcus aureus” (RSC Med Chem, 2025).

Converted amounts (≈) assume the structure as drawn. The source made the active and inactive calls. The rule behind the calls is not given here.

Data set [1] deals with Staphylococcus aureus. The data set is described as follows: Antibacterial activity against Staphylococcus aureus ATCC 29213 assessed as inhibition of bacterial growth incubated for 18 to 24 hrs by two-fold serial dilution method. It counts as functional. The following applies: time 18-24 hrs. A digest of the protocol: (§1)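 Broth microdilution in cation-adjusted Mueller Hinton broth with two-fold serial dilutions. Inoculum came from overnight cultures on Mueller Hinton agar, set to OD600 0.08-0.1 and diluted 100-fold, then added 1:1 to the compound wells. Plates were incubated at 37 °C for 18-24 h and read visually. MIC is the lowest concentration with no turbidity.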

A further data set has as its system Pseudomonas aeruginosa. The experiment in a line: Antibacterial activity against Pseudomonas aeruginosa PAO1 ATCC 15692 assessed as inhibition of bacterial growth incubated for 18 to 24 hrs by two-fold serial dilution method. It counts as functional. The conditions noted are these: time 18-24 hrs. A digest of the protocol:
as §1

Data set [2] has as its system Staphylococcus aureus. The experiment in a line: Antibacterial activity against one-step ciprofloxacin resistant mutant of Staphylococcus aureus ATCC 29213 assessed as inhibition of bacterial growth by liquid broth microdilution assay. It counts as functional. The gist of the method:
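One-step ciprofloxacin-resistant mutants were raised by plating log-phase cells adjusted to 10¹⁰ CFU/ml on ciprofloxacin-containing Mueller-Hinton agar for 48 h at 37 °C, then passaging picked colonies on ciprofloxacin plates. Mutants with a more than eightfold rise in ciprofloxacin MIC were kept. MIC was read by broth microdilution: two-fold dilutions in cation-adjusted MHB, and inoculum of OD₆₀₀ 0.08–0.1 diluted hundredfold. Plates ran 18–24 h at 37 °C, and MIC was the lowest concentration with no visible turbidity.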

Data set [3] has as its system Staphylococcus aureus. The data set is described as follows: Antibiofilm activity against Staphylococcus aureus ATCC 29213 assessed as inhibition of biofilm formation incubated for 24 hrs by crystal violet staining based analysis. The class given is functional. A digest of the protocol: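 Biofilm formation assay with inoculum at OD600 0.015 from overnight culture. Twelve two-fold dilutions (128 to 0.06 µg/ml) were made in MHB with 2% sucrose in flat-bottom polystyrene wells and incubated at 37 °C for 24 h. Wells were washed with PBS pH 7.4, fixed with methanol, stained with 0.1% crystal violet, eluted with 95% ethanol and read at A595. MBIC50 is the lowest concentration giving ≥50% inhibition versus untreated culture.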

Data set [4] deals with Mycobacterium tuberculosis. The experiment in a line: Antimycobacterial activity against Mycobacterium tuberculosis H37Ra ATCC 25177 assessed as inhibition of bacterial growth incubated for 10 days by liquid broth microdilution method. The class given is functional. The conditions noted are these: H37Ra ATCC 25177, 240 h, time 10 day. The gist of the method: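 Log-phase H37Ra (OD₆₀₀ 0.4–0.6) was grown in 7H9 with D-pantothenic acid, amino acids, 0.2% glycerol, 0.05% Tween 80 and 10% ADS, then diluted to OD₆₀₀ 0.005 (1.0×10⁶ CFU/ml). Compounds were two-fold serially diluted in 7H9, and plates were incubated for 10 days at 37 °C in 5% CO₂. MIC was the lowest concentration without visible turbidity.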

Data set [5] concerns Staphylococcus aureus. The experiment in a line: Potency index, ratio of ciprofloxacin MIC to test compound MIC for antibacterial activity against Staphylococcus aureus ATCC 29213. It counts as functional.
Data set [6] relates to Staphylococcus aureus. The experiment in a line: Ratio of MIC for antibacterial activity against Staphylococcus aureus ATCC 29213 to MBIC50 for antibiofilm activity against Staphylococcus aureus ATCC 29213. It counts as functional.
In data set [7] the test system is Staphylococcus aureus. The data set is described as follows: Bactericidal activity against Staphylococcus aureus ATCC 29213 assessed as log reduction in bacterial load at 1XMIC measured within 9 hrs by time-kill kinetics analysis. It counts as functional. The gist of the method: (§2)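 Time-kill: log-phase cultures at OD600 0.005 were exposed to 1×, 4× and 8× MIC at 37 °C. Viable counts (CFU/ml) were taken by plating 10-fold serial dilutions at 2, 4, 6, 8, 10 and 24 h. Curves plot log10 CFU/ml against time over 24 h.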

The test system of data set [8] is Staphylococcus aureus. The data set is described as follows: Bactericidal activity against Staphylococcus aureus ATCC 29213 assessed as log reduction in bacterial load at 4X to 8XMIC measured within 3 hrs by time-kill kinetics analysis. The class given is functional. A digest of the protocol:
as §2

Data set [9] can be described thus: Cytotoxicity against human HepG2 cells assessed as reduction in cell viability incubated for 48 hrs by MTT assay. The class given is toxicity, cell-based. A digest of the protocol: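 MTT viability assay in HepG2 cells seeded at 1000-4000 per well and allowed to adhere overnight. Compounds were tested at 1000-0.78 µg/mL for 48 h in fresh medium. MTT 0.5 mg/mL was added for 4 h at 37 °C, formazan was dissolved in DMSO, and absorbance was read at 570 nm.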
(In general: Tetrazolium assays rely on reduction of a dye to a coloured formazan, in cell work by metabolically active cells.)

The target of data set [10] is DNA gyrase (Escherichia coli) (UniProt P0AES6+P0AES4). The data set is described as follows: Inhibition of Escherichia coli DNA gyrase assessed as reduction in supercoiled state of plasmid using pUC19 plasmid DNA as substrate at 8XMIC incubated for 90 mins by gel electrophoresis analysis. The class given is protein-complex assay.
Data set [11] concerns Staphylococcus aureus. The data set is described as follows: Potency index, ratio of ciprofloxacin MBIC50 to test compound MBIC50 for antibiofilm activity against Staphylococcus aureus ATCC 29213. It counts as functional.
Data set [12] has as its system Staphylococcus aureus. The experiment in a line: Antibacterial activity against methicillin-resistant Staphylococcus aureus assessed as inhibition of bacterial growth. It counts as functional.
The test system of data set [13] is Staphylococcus aureus. The data set is described as follows: Bactericidal activity against Staphylococcus aureus ATCC 29213 assessed as bacterial killing at 8XMIC measured within 6 hrs by time-kill kinetics analysis. The class given is functional, organism-based. The gist of the method:
as §2

Data set [14] has as its system Mycobacterium tuberculosis. The data set is described as follows: Antimycobacterial activity against Mycobacterium tuberculosis H37Rv ATCC 27294 assessed as inhibition of bacterial growth incubated for 7 days by broth microdilution assay. It counts as functional. The conditions noted are these: H37Rv ATCC 27294, 168 h, time 7 day. On the technique in general: Broth dilution looks for growth in wells or tubes with falling amounts of substance.

Regarding `O=C(O)c1cn(C2CC2)c2cc(N3CCNCC3)c(F)cc2c1=O` [CIPROFLOXACIN], the MIC (usually the least concentration at which growth counts as inhibited) in the data set with Staphylococcus aureus [1] worked out at 0.25 µg/mL (≈ 0.754 µM); in the data set on Pseudomonas aeruginosa, 0.06 µg/mL (≈ 0.181 µM); with Staphylococcus aureus [2] it was 2 µg/mL (≈ 6.04 µM). Moreover, the MBIC50 in the data set on Staphylococcus aureus [3] came out at 1.06 µg/mL.

For `COc1cccc(-c2ccn(-c3ccc(NC(=O)CN4CCN(c5cc6c(cc5F)c(=O)c(C(=O)O)cn6C5CC5)CC4)cc3)n2)c1`, the minimal inhibitory concentration (MIC) came out at 1 µg/mL (≈ 1.57 µM) in the data set on Staphylococcus aureus [1], 32 µg/mL (≈ 50.3 µM) with Pseudomonas aeruginosa and 4 µg/mL (≈ 6.28 µM) in [4].

Regarding `COc1ccccc1-c1ccn(-c2ccc(NC(=O)CN3CCN(c4cc5c(cc4F)c(=O)c(C(=O)O)cn5C4CC4)CC3)cc2)n1`, the minimum inhibitory concentration (MIC) with Staphylococcus aureus [1] came to 0.125 µg/mL (≈ 0.196 µM); in the data set on Pseudomonas aeruginosa, 64 µg/mL (≈ 101 µM); in data set [4], 4 µg/mL (≈ 6.28 µM); in the data set with Staphylococcus aureus [2], 0.125 µg/mL (≈ 0.196 µM). Moreover, the results for the Ratio in the data set on Staphylococcus aureus [5], in the data set on Staphylococcus aureus [6] and in the data set on Staphylococcus aureus [11] were 2, 6 and 50, respectively. Besides, the MBIC50 with Staphylococcus aureus [3] is 0.02 µg/mL. Moreover, the Activity result in the data set on Staphylococcus aureus [7] and in the data set with Staphylococcus aureus [8] was “>=3 log10CFU/ml” each time. In data set [9], the CC50 (in general, the concentration giving 50% cytotoxicity) at 48 h was over 1000 µg/mL. In addition, the inhibition entry in [10] was “Active”.

Consider `Cc1ccc(-c2ccn(-c3ccc(NC(=O)CN4CCN(c5cc6c(cc5F)c(=O)c(C(=O)O)cn6C5CC5)CC4)cc3)n2)cc1`, for which the figures for the MIC (with Staphylococcus aureus [1]; with Pseudomonas aeruginosa; in [4]) were 8 µg/mL (≈ 12.9 µM), 128 µg/mL (≈ 206 µM) and 32 µg/mL (≈ 51.6 µM), respectively.

Consider `COc1cc(-c2ccn(-c3ccc(NC(=O)CN4CCN(c5cc6c(cc5F)c(=O)c(C(=O)O)cn6C5CC5)CC4)cc3)n2)cc(OC)c1OC`, for which the minimum inhibitory concentration (MIC) was 0.125 µg/mL (≈ 0.179 µM) in the data set on Staphylococcus aureus [1], 32 µg/mL (≈ 45.9 µM) in the data set with Pseudomonas aeruginosa, 0.5 µg/mL (≈ 0.718 µM) in data set [4] and 1 µg/mL (≈ 1.44 µM) with Staphylococcus aureus [2]. Also, in the data set with Staphylococcus aureus [5], the Ratio is listed as 2. Further, in the data set on Staphylococcus aureus [3], the MBIC50 came out at 0.52 µg/mL. Also, the CC50 at 48 h in data set [9] was over 1000 µg/mL.

For the molecule `O=C(CN1CCN(c2cc3c(cc2F)c(=O)c(C(=O)O)cn3C2CC2)CC1)Nc1ccc(-n2ccc(-c3ccc(F)cc3)n2)cc1`, the MIC came to 0.125 µg/mL (≈ 0.2 µM) with Staphylococcus aureus [1], 32 µg/mL (≈ 51.2 µM) in the data set on Pseudomonas aeruginosa, 1 µg/mL (≈ 1.6 µM) in data set [4] and 8 µg/mL (≈ 12.8 µM) in the data set with Staphylococcus aureus [2]. For the same molecule, in the data set on Staphylococcus aureus [5], the Ratio was found to be 2. For the same molecule, in the data set on Staphylococcus aureus [3], the MBIC50 turned out to be 2.7 µg/mL. In [9], the 50% cytotoxic concentration (CC50) at 48 h is over 1000 µg/mL.

In the case of `COc1cc(OC)c(-c2cc(-c3cn(-c4ccccc4)nc3-c3ccccc3)[nH]c(=N)n2)cc1OC`, the MIC with Staphylococcus aureus [12] amounted to 521 µM (≈ 250 µg/mL).

Regarding `O=C(CN1CCN(c2cc3c(cc2F)c(=O)c(C(=O)O)cn3C2CC2)CC1)Nc1ccc(-n2ccc(-c3ccc4ccccc4c3)n2)cc1`, the MIC is 1 µg/mL (≈ 1.52 µM) in the data set on Staphylococcus aureus [1], 2 µg/mL (≈ 3.05 µM) in the data set on Pseudomonas aeruginosa and 1 µg/mL (≈ 1.52 µM) in data set [4].

Take `O=C(CN1CCN(c2cc3c(cc2F)c(=O)c(C(=O)O)cn3C2CC2)CC1)Nc1ccc(-n2ccc(-c3cccc(Cl)c3)n2)cc1`: the figures for the MIC (in the data set with Staphylococcus aureus [1]; with Pseudomonas aeruginosa; in data set [4]) were 8 µg/mL (≈ 12.5 µM), 64 µg/mL (≈ 99.8 µM) and 8 µg/mL (≈ 12.5 µM), respectively.

With `NNC(=O)c1ccncc1` [ISONIAZID], the MIC in data set [4] was 0.034 µg/mL (≈ 0.248 µM).

Turning to `O=C(CN1CCN(c2cc3c(cc2F)c(=O)c(C(=O)O)cn3C2CC2)CC1)Nc1ccc(-n2ccc(-c3ccccc3)n2)cc1`, the MIC was 0.125 µg/mL (≈ 0.206 µM) in the data set with Staphylococcus aureus [1], 8 µg/mL (≈ 13.2 µM) in the data set with Pseudomonas aeruginosa, 0.5 µg/mL (≈ 0.824 µM) in data set [4] and 0.5 µg/mL (≈ 0.824 µM) in the data set with Staphylococcus aureus [2]. Also, the Ratio in the data set with Staphylococcus aureus [5] was found to be 2. Moreover, in the data set with Staphylococcus aureus [3], the MBIC50 amounted to 0.27 µg/mL. Further, the outcome in the data set with Staphylococcus aureus [13] was Active. Moreover, the CC50 at 48 h in [9] is over 1000 µg/mL.

For `O=C(Nc1ccc(-n2ccc(-c3cc4ccccc4o3)n2)cc1)c1cc([N+](=O)[O-])cc([N+](=O)[O-])c1`, the MIC in data set [14] amounted to 0.03 µg/mL (≈ 0.0639 µM).
